These results are taken from PMC5548007 (European journal of medicinal chemistry, 2017).

For data set [1] the following is noted: mice, single oral dose 1 mg/kg; cited from earlier work.
Another data set relates to LNCaP cells. The data set is described as follows: WST-1 cell proliferation assay, LNCaP. Format: cell-based. The following applies: Homo sapiens, 72 h, read-out: IC50 LNCaP. In outline:
(§1)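 PC-3 and LNCaP cells grown in RPMI-1640, DU145 in EMEM, each with 10% FBS and 1% penicillin/streptomycin at 37 °C, 5% CO2. Cells seeded at 3,200/well, then exposed 3 days to at least five doses of test compound, with DMSO as vehicle control. WST-1 reagent added for 3 h at 37 °C, absorbance read at 430 nm. IC50 taken from linear inhibition plot; mean ± SD of triplicates.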
On the technique in general: Tetrazolium dyes change colour on reduction, which living cells bring about.

In data set [2] the test system is PC-3 cells. The settings on record: cited from earlier work.
A further data set has as its system DU145 cells. Briefly: WST-1 cell proliferation assay, DU145. Format: cell-based. The settings on record: Homo sapiens, DU-145, 72 h, read-out: IC50 DU145. In short, it runs like this: as §1
Data set [3] concerns PC-3 cells. The data set is described as follows: WST-1 cell proliferation assay, PC-3. Format: cell-based. The following applies: Homo sapiens, PC-3, 72 h, read-out: IC50 PC-3. In short, it runs like this:
as §1

A short description of data set [4]: Metabolic profiling by liver microsome incubation. The class given is in vitro ADME, human. The settings on record: 37 °C, 60 min, NADPH; mono-hydroxylation products by HRMS. In outline: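 Pooled human liver microsomes in potassium phosphate buffer (pH 7.4) with NADPH solutions A and B were preincubated for 5 min at 37 °C. Test compound was added from a 10 mM stock and incubated for 60 min at 37 °C. Methanol stopped the reaction, and samples were centrifuged at 10,000 × g for 4 min at 4 °C. Supernatant was analysed by UHPLC with high-resolution mass spectrometry.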

Another data set deals with rats. The data set is described as follows: Acute in vivo toxicity in rats. The settings on record: oral 10 mg/kg. In short, it runs like this: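 Male Sprague-Dawley rats (250–300 g), n = 4, dosed once by oral gavage at 10 mg/kg in 5% DMSO / 40% PEG 400 / 55% saline. Dosing was part of a pharmacokinetic study, with tail-vein blood drawn at 1, 3, 6 and 24 h. Time to death after oral dosing was recorded in hours.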

In data set [5] the test system is PC-3 cells. Briefly: Cell cycle analysis by flow cytometry with propidium iodide staining. Format: cell-based, human. The following applies: for Cell cycle phase of arrest: PC-3, 28 at 5 μM, 46 at 4 μM. In short, it runs like this: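 PC-3 cells were seeded at 200,000/well and allowed to attach for 3 h. They were treated with test compound at 4 or 5 μM, or DMSO vehicle, at 37 °C and harvested at 16 or 24 h, including floating cells. Cells were fixed in cold 80% ethanol for 30 min at 4 °C and RNase-treated for 30 min at 37 °C. Staining used propidium iodide (50 μg/mL stock) for 30 min, and DNA content was read by flow cytometry within 0.5–1 h.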
On the technique in general: Flow cytometry measures light scatter and fluorescence of single cells or particles in a stream.

Data set [6] relates to three human prostate cancer cell lines. Briefly: Anti-proliferative potency across three prostate cancer cell lines. Format: cell-based. The following applies: read-out: IC50 range in three prostate cancer cell lines. In outline: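 Human prostate cancer cells were grown at 37 °C in 5% CO2: PC-3 and LNCaP in RPMI-1640, DU-145 in EMEM, each with 10% FBS and 1% penicillin/streptomycin. Cells were seeded at 3,200/well and exposed to test compound for 3 days, with DMSO as vehicle control. WST-1 reagent was added for 3 h at 37 °C and absorbance read at 430 nm. IC50 came from linear inhibition over ≥5 doses, averaged over triplicates.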

Data set [7] can be described thus: Oral pharmacokinetic study in Sprague-Dawley rats. The class given is in vivo, rat. The settings on record: single oral dose 10 mg/kg. In short, it runs like this:
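Male Sprague-Dawley rats (250–300 g, n = 4) received a single 10 mg/kg oral gavage in 5% DMSO/40% PEG 400/55% saline. Tail-vein blood was taken into EDTA at 1, 3, 6 and 24 h, and plasma was stored at −80 °C. Plasma was extracted with chloroform/methanol (2:1) using a 13C2,15N-tamoxifen internal standard. Quantitation was by UPLC–triple-quadrupole MS/MS with a water/acetonitrile 0.05% formic acid gradient.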

Where two headings read alike, the source gives them in different places.

In general, IC50 refers to the concentration that gives 50% inhibition. Turning to `COc1cc(/C=C/C(=O)CC(=O)/C=C/c2ccc(O)c(OC)c2)ccc1O` [Curcumin], in data set [1], the “Area under curve (AUC)” value was 2.85 ng·h/mL. In addition, the IC50 in the data set on LNCaP cells was found to be 13.6 ± 2.69 µM; with DU145 cells, 26.2 ± 0.65 µM; in the data set on PC-3 cells [3], 25.4 ± 2.15 µM. In the data set with PC-3 cells [2], the “Cell cycle phase of arrest” value is listed as “G1/S phase”.

`CCn1c(/C=C/C(=O)/C=C/c2sc(C)nc2C(F)(F)F)nc2ccccc21` [Compd 49, (1E,4E)-1-(1-Ethyl-1H-benzo[d]imidazol-2-yl)-5-(2-methyl-4-(trifluoromethyl)thiazol-5-yl)penta-1,4-dien-3-one]: the “Major metabolic products detected after microsomal incubation” value in data set [4] is given as “two major metabolic products”. Also, in the data set with rats, the “Acute in vivo toxicity (tolerability)” value is listed as “without observed toxicity”.

On to `CCCn1ccnc1/C=C/C(=O)/C=C/c1nc2ccccc2n1CCC` [Compd 46, (1E,4E)-1-(1-Propyl-1H-benzo[d]imidazole-2-yl)-5-(1-propyl-1H-imidazole-2-yl)penta-1,4-dien-3-one], for which the “Time to death after oral dosing” value with rats is given as “about 48 hours”. For the same compound, in the data set with PC-3 cells [5], the “Cell cycle phase of arrest” value is “cell cycle arrest at the G0/G1 phase”.

Turning to `CC(C)n1c(/C=C/C(=O)/C=C/c2ccccn2)nc2ccccc21` [Compd 58, (1E,4E)-1-(1-Isopropyl-1H-benzo[d]imidazol-2-yl)-5-(pyridin-2-yl)penta-1,4-dien-3-one], the IC50 in data set [6] lay in the range of 0.03 to 0.12 µM. Further, in the data set on rats, the “Time to death after oral dosing” value is around 72 h.

For the compound `CCC(C)n1ccnc1/C=C/C(=O)/C=C/c1sc(C)nc1C(F)(F)F` (stereo not drawn) [Compd 28, (1E,4E)-1-(1-(sec-Butyl)-1H-imidazol-2-yl)-5-(2-methyl-4-(trifluoromethyl)thiazol-5-yl)penta-1,4-dien-3-one], the “Major metabolic products detected after microsomal incubation” value in data set [4] was “three major metabolic products”. In addition, the “Acute in vivo toxicity (tolerability)” value in the data set with rats is reported as “without observed toxicity”. Moreover, in data set [7], the “Peak plasma concentration in molar units” value came out at 5.27 µM. Moreover, in the data set with PC-3 cells [5] (5 μM, 16 h), the “Lower cell population at G2 phase vs control, 16 h” value is given as 10%. Further, in the data set on PC-3 cells [5] (5 μM, 24 h), the “Higher cell population at G0/G1 phase vs control, 24 h” value came to 4% and the “Lower cell population at G2 phase vs control, 24 h” value was determined as 3%. For the same compound, the “Cell cycle phase of arrest” value with PC-3 cells [5] was “cell cycle arrest at the G0/G1 phase”.
